ABHD4 inh – ABHD4 inhibitors, primary screen, biochemical, fluorescence polarization, mouse; (Lyso)-N-acylphosphatidylethanolamine lipase (Mus musculus), Q8VD66; purified mABHD4, FP-Rh probe fluorescence polarization; inhibition, % at 8.92 µM; actives 0.54% (n = 370,000);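 active = inhibition exceeding the mean over every tested compound plus 3 SD, cut at about 30% in these data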;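 also: 0% = plate median of compound wells and 100% = S159A mutant with DMSO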
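Material: mouse ABHD4 enzyme, wild type; Benchmarks: S159A mutant high control, sample median low control; Buffer or medium: HEPES pH 7.0, NaCl, Pluronic buffer; Signal: fluorescence polarization; Read-out: percent inhibition of probe binding, normalized to plate controls; Timing: pre-incubation 45 min, probe exposure 60 min, at 25 °C; Dosing: 8.92 µM, single dose.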
HTRA1 inhibitor – HTRA1 serine protease inhibitors, primary screen, biochemical, fluorescence polarization, HTS; inhibition, % at 5.96 µM; actives 0.5% (n = 340,000); Q92743; recombinant HTRA1, FP-rhodamine activity-based probe; AID 504803, 2011; in the data active = inhibition above about 36%;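 also: 0% = enzyme with DMSO and 100% = wells lacking enzyme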
Target sequence (Q92743 whole entry, looked up): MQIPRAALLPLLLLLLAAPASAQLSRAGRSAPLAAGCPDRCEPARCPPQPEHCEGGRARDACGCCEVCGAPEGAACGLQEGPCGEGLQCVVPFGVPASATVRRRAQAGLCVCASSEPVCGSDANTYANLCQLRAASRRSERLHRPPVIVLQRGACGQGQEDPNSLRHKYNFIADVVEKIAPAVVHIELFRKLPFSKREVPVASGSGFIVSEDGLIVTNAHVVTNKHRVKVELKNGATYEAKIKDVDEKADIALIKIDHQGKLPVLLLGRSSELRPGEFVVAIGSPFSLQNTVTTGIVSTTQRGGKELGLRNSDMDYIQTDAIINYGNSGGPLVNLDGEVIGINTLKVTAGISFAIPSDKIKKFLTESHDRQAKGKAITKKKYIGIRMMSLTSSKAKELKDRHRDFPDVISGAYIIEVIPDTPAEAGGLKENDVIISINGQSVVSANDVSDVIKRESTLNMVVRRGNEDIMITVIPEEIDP
PRMT1 FP inh – PRMT1 methyltransferase inhibitors, primary screen, biochemical, fluorescence polarization; recombinant PRMT1, activity-based probe fluorescence polarization; actives 1.3% (n = 370,000); Protein arginine N-methyltransferase 1 (Homo sapiens), Q99873; inhibition, % at 2.79 µM; AID 652257, 2013;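 active = inhibition above about 21% made by adding two undisclosed values, limit read from the data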
TCR CD3 inh – inhibitors of human TCR-CD3 interaction, primary screen, biochemical, fluorescence, TAMRA-labeled TCR probe | inhibition, % at 9.4 µM | actives 0.37% (n = 360,000); in the data active = inhibition above about 19%;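 also: recombinant mutant TCR 2C K166C tagged with TAMRA read by polarization; 0% = receptor in buffer alone and 100% = receptor with positive control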
SIAE inh – human SIAE inhibitors, primary screen, biochemical, fluorescence polarization, FP-Rh probe, 1536-well HTS. Sialate O-acetylesterase (Homo sapiens), Q9HAT2. actives 0.69% (n = 370,000). inhibition, % at 9.66 µM. AID 1053197, 2014. SIAE FP-Rh probe binding;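 active = inhibition above a cutoff: mean of compounds within the control limits plus 3 SD of those, cut at about 17% in these data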;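 also: 0% = plate median of compound wells and 100% = probe without SIAE protein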
PRMT1 inh conf – PRMT1 methyltransferase inhibitors, confirmation, biochemical, fluorescence polarization, triplicate; inhibition, % at 2.79 µM; shares compounds with PRMT1 FP inh; actives 42% (n = 3,300); recombinant His-PRMT1, activity-based probe fluorescence polarization; AID 687036, 2013;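 active = mean inhibition across replicates above the hit cutoff derived for the earlier primary screen, cut at about 22% in these data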
An asterisk follows results filed as active; . = no result shown. Shown are actives, neighbours in structure and some others; about 2.7% of the full set was active somewhere.

SMILES | ABHD4 inh | HTRA1 inhibitor | PRMT1 FP inh | TCR CD3 inh | SIAE inh | PRMT1 inh conf
CCC(=O)NC(=S)Nc1ccc(NC(=O)c2cccc([N+](=O)[O-])c2C)cc1 | -3 | -5 | -1 | 2 | -8 | .
CCOC(=O)c1ccc(N2C(=O)CC(N3CCC(O)(c4ccc(Br)cc4)CC3)C2=O)cc1 (centres undefined) | 2 | 4 | 8 | 1 | -1 | .
CCOc1c(OC(C)=O)ccc(/C=C2\N=C(SCC)SC2=O)c1[N+](=O)[O-] | 23 | 13 | 27* | 13 | 4 | 7
COc1ccc(NC(=O)CS(=O)(=O)c2cn(CC(=O)N3CCOCC3)c3ccccc23)cc1OC | 2 | 0 | 35* | -4 | 4 | 21*
COC(=O)c1ccc(NC(c2ccc(Cl)cc2)P(=O)(OC)OC)cc1 (centres undefined) | 2 | 7 | 1 | -6 | 1 | .
Cc1ccc(OCCC(=O)OCC(=O)Nc2ccc3c(c2)OCCO3)cc1 | 6 | -4 | 32* | 3 | -3 | 9
CCC1OC2(C)OC(=N)C1(C#N)C(C#N)(C#N)C2c1ccccc1 (centres undefined) | 11 | 12 | 5 | 8 | 7 | .
Cc1cc(NS(=O)(=O)c2ccc(NC(=O)c3ccco3)cc2)nc(C)n1 | 0 | -1 | -1 | 6 | 4 | .
O=C(CSc1nc2c(sc3ccccc32)c(=O)n1CCCN1CCCC1)NCc1ccco1 | 3 | -4 | 27* | -1 | -6 | 11
COc1ccc(C(=O)Nc2ccc3c(c2)OCCO3)cc1 | 3 | -6 | 2 | 4 | -1 | .
Cc1cc(C)cc(N2C(=O)CC(Sc3nnnn3-c3ccccc3)C2=O)c1 (centres undefined) | 3 | -5 | 56* | 0 | -2 | 55*
O=c1oc2cc(O)ccc2cc1-c1nc2ccccc2o1 | 4 | . | 71* | -3 | -1 | 68*
CC1=C(SCCC#N)S/C(=C2\SC(C)=C(SCCC#N)S2)S1 | 14 | 8 | 71* | 2 | 6 | 47*
Cc1nc2ccccn2c1-c1csc(NCc2ccco2)n1 | 11 | 6 | 1 | -4 | 8 | .
CCC(=O)N1Cc2cc(C(=O)Nc3nccs3)nc(-c3cccc(-c4ccccc4OC)c3)c2[C@@H]1CCO | -8 | . | -2 | 7 | -17 | .
O=C(NCc1ccon1)C1CCC(=O)N(CCc2cccc(F)c2)C1 (centres undefined) | 2 | -5 | 0 | 5 | 2 | .
C=CCOc1ccc(/C=N/n2nnnc2N)cc1OC | 1 | -7 | 4 | -3 | 1 | .
Cc1ccc(/C=C/C(=O)Nc2ccc(S(N)(=O)=O)cc2)o1 | -18 | -2 | 76* | -5 | -6 | 81*
Cc1cc(C)cc(N2C(=O)CC(Sc3ncn[nH]3)C2=O)c1 (centres undefined) | 5 | -20 | 29* | -9 | 2 | 43*
COc1cccc(-c2csc(NNC(=O)c3cccs3)n2)c1 | 0 | . | 29* | -5 | -8 | 5
Cc1cccc2nc(CSc3nc4cc([N+](=O)[O-])ccc4s3)cn12 | -6 | -10 | 53* | -1 | -13 | -3
CCOC(=S)SCC(=O)Nc1nccs1 | -1 | 3 | 46* | -4 | -1 | 13
CCOC(=O)c1c(N2C(=O)CC(Sc3ccccc3C(=O)O)C2=O)sc2c1CCCC2 (centres undefined) | 11 | -17 | 53* | 0 | 0 | 52*
Cc1ccc([N+](=O)[O-])cc1NC(=O)/C=C/C(=O)O | 4 | 3 | 49* | -4 | -4 | 5
CCOC(=O)NC1(NC2CCCCC2)Oc2ccccc2O1 | 26 | 15 | 19 | -5 | 5 | .
SMILES | ABHD4 inh | HTRA1 inhibitor | PRMT1 FP inh | TCR CD3 inh | SIAE inh | PRMT1 inh conf
COC(=O)c1ccc2nc(-c3ccco3)c(Cc3cccc(Cl)c3)n2c1 | -3 | . | 25* | -5 | 0 | 8
Cc1ccc(/C=C/C(=O)NCc2ccc(S(N)(=O)=O)cc2)o1 | -1 | 0 | 42* | -1 | 14 | 81*
CCOC(=O)N1C(=O)C[C@](Sc2ccc(OC)cc2)(C(=O)N2CCN(c3ncccn3)CC2)[C@H]1c1ccc(OC)cc1 | 0 | . | 41* | . | 6 | 33*
O=C(COC(=O)[C@@H]1CC(O)CN1S(=O)(=O)c1ccc(Cl)cc1)NC(=O)NCc1ccccc1 (some centres undefined) | -12 | -2 | 8 | 7 | 5 | .
CCOC(=O)C1CCCN(C(=O)c2cc(C)n(C(C)(C)C)n2)CC1 (centres undefined) | 0 | . | 1 | -5 | 0 | .
CCOc1ccc(C2C(C(=O)Nc3ccccc3)=C(C)N=c3s/c(=C/c4cccc(OCC(=O)O)c4)c(=O)n32)cc1 (centres undefined) | -42 | -41 | 25* | 1 | -34 | 1
Cc1c[nH]c2cccc(-c3c(Cl)cccc3Cl)c12 | -13 | . | 8 | . | 5 | .
COC(=O)c1ccccc1-c1ccc(C(c2c(C)[nH][nH]c2=O)c2c(C)[nH][nH]c2=O)o1 | 9 | 3 | 3 | 2 | 9 | .
Cc1cc(C)c(NC(=O)/C=C\C(=O)O)c([N+](=O)[O-])c1 | 6 | 2 | 81* | -2 | -4 | 37*
CCOCCCNC(=O)CN1C(=O)CSc2ccc(S(=O)(=O)N3CCOCC3)cc21 | 4 | 7 | -2 | 0 | 0 | .
Cc1cc(C)c2c(=O)n(CC(=O)NC3CCCC3)sc2n1 | 21 | 2 | 83* | 0 | 12 | 89*
CS(=O)(=O)N(Cc1ccc(Cl)cc1)c1ccc(C(=O)N/N=C/c2cc3ccccc3nc2Cl)cc1 | 8 | -8 | 0 | 10 | -22 | .
Cc1ccc(/C=C2\SC(=S)N(Cc3ccccc3)C2=O)o1 | -14 | 6 | 2 | -7 | 1 | .
Nc1cc(S(=O)(=O)O)cc2ccc(S(=O)(=O)O)cc12 | 17 | 5 | 35* | -1 | 1 | 10
COC(=O)[C@]1(Cc2ccccc2)N[C@H](c2ccc(-c3cc(C(C)=O)cs3)cc2)[C@@H]2C(=O)N(C)C(=O)[C@@H]21 | 1 | 3 | -2 | -5 | 7 | .
COc1ccc2cc(C3CC(c4ccco4)=NN3S(=O)(=O)c3ccccc3)c(Cl)nc2c1 (centres undefined) | -11 | -54 | 29* | 0 | -1 | 2
Fc1cccc(Cc2c(-c3ccco3)nc3ccc(Br)cn23)c1 | 6 | . | 34* | 7 | -7 | 11
COc1ccc(CN2C(=O)Cc3c2nc(N)c2c(N)nc(N4CCOCC4)c(C#N)c32)cc1 | 12 | 5 | 25* | 6 | 1 | 13
CC1=CC(=O)C(C2CCCCC2)=C/C1=N\OS(=O)(=O)c1ccccc1 | 11 | . | 51* | . | 3 | 13
COc1cc(CN2CCCC(C(=O)c3ccc4c5c(cccc35)CC4)C2)cc(OC)c1O (centres undefined) | 1 | -12 | 28* | -3 | 3 | 8
CC[C@]1(C(=O)OC)[C@H]2C(=O)N(Cc3ccccc3)C(=O)[C@H]2[C@H]2CN=C(SCC(=O)c3ccccc3)N21 | 0 | -7 | 54* | 2 | 1 | 58*

Bioassay records deposited in PubChem BioAssay by The Scripps Research Institute Molecular Screening Center.
